Assay results as given in ChEMBL document CHEMBL2417490, “Synthesis and biological evaluation of pyrazolo[4,3-d]pyrimidine analogues” (Eur J Med Chem, 2013).
≈ marks a conversion by molar mass, not a printed value.

Columns and labels:
[1] = Cytotoxicity against human 7221 cells assessed as inhibition of cell replication after 72 hrs by MTT assay; format: functional, cell-based
Method in brief: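 7221 hepatoma cells, harvested in log phase with 0.05% trypsin/1 mM EDTA and grown at 37 °C in 5% CO₂, were plated, grown overnight and then exposed to a concentration series (final DMSO <0.1%). MTT was added for 4 h and absorbance read at 570 nm. IC₅₀ came from probit analysis.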

[2] = biological target: Xanthine dehydrogenase/oxidase (Homo sapiens, UniProt P47989); assay: Inhibition of xanthine oxidase (unknown origin) using xanthine as substrate assessed as uric acid formation preincubated for 5 mins followed by substrate addition measured every minute up to 8 mins by spectrophotometric analysis
Xanthine dehydrogenase/oxidase, sequence (P47989 whole entry): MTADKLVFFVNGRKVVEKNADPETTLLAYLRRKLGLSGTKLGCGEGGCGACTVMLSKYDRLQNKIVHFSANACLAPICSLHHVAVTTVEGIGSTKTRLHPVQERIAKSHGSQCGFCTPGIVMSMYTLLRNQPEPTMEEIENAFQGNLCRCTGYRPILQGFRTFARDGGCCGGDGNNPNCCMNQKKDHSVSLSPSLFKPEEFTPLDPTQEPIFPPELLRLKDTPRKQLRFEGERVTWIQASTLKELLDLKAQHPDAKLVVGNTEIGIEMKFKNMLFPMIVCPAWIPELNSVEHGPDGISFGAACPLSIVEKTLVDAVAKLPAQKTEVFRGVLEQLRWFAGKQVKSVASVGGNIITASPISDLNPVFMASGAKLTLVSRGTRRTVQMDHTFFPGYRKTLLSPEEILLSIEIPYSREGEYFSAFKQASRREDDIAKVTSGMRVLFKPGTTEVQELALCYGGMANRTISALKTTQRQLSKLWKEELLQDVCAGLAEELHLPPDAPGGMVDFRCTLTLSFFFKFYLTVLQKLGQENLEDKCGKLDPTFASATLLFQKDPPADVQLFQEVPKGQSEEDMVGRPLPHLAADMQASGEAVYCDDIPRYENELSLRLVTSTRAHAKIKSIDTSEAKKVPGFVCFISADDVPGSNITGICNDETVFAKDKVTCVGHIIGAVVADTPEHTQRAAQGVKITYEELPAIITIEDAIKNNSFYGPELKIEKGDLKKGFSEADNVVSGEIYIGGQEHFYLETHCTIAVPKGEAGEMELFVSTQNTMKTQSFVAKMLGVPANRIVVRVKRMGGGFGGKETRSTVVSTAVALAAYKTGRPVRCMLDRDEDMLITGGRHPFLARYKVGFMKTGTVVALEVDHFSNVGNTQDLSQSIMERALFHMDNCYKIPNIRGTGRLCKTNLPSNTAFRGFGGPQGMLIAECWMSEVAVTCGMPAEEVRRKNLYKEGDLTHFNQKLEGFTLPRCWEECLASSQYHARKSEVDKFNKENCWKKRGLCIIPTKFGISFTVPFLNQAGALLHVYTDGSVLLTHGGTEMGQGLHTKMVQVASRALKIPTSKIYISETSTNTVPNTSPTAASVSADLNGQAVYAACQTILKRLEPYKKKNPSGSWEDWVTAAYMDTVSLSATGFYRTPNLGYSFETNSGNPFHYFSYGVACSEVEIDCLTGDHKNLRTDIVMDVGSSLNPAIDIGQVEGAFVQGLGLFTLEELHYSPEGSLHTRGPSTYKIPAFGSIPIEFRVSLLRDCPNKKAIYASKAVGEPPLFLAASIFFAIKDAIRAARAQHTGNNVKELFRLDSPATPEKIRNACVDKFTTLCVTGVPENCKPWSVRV

[3] = Cytotoxicity against human 7402 cells assessed as inhibition of cell replication after 72 hrs by MTT assay; format: functional, cell-based
Method in brief: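 7402 hepatoma cells, harvested in log phase with 0.05% trypsin/1 mM EDTA and grown at 37 °C in 5% CO₂, were seeded at 1 × 10⁵ cells/mL, grown overnight and then exposed to a concentration series (final DMSO <0.1%). MTT was added for 4 h and absorbance read at 570 nm. IC₅₀ came from probit analysis.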

Structure (SMILES) | IC50 ([2]; read-out: IC50 (converted)) [µM] | IC50 [2] | IC50 [1] [µg/mL] | IC50 [3] [µg/mL]
CCOC(=O)Cn1ncc2c(Nc3ccc(NS(=O)(=O)c4ccc([N+](=O)[O-])cc4)cc3)ncnc21 | > 201 | – | > 64 | > 64
CCOC(=O)Cn1ncc2c(Cl)ncnc21 | – | Not Active | > 100 | > 100
CCOC(=O)Cn1ncc2c(Nc3ccc(NC(=O)CCl)cc3)ncnc21 | – | – | 3.51 (≈ 9.03 µM) | 7.27 (≈ 18.7 µM)
C=CCNC1=C2C[C@@H](C)C[C@H](OC)[C@H](O)[C@@H](C)/C=C(\C)[C@H](OC(N)=O)[C@@H](OC)/C=C\C=C(/C)C(=O)NC(=CC1=O)C2=O (stereo in doubt) [TANESPIMYCIN] | – | – | 5.77 (≈ 9.85 µM) | 7.27 (≈ 12.4 µM)
CCOC(=O)Cn1ncc2c(Nc3ccc(NC(=O)c4ccccc4)cc3)ncnc21 | 81.9 | – | > 100 | > 100
CCOC(=O)Cn1ncc2c(Nc3ccc(NC(C)=O)cc3)ncnc21 | 109 | – | > 64 | > 64
CCOC(=O)Cn1ncc2c(Nc3ccc(N)cc3)ncnc21 | – | – | > 64 | > 64
CCOC(=O)Cn1ncc2c(Nc3ccc(NS(=O)(=O)c4ccccc4)cc3)ncnc21 | 172 | – | > 100 | > 100
O=C(O)Cn1ncc2c(Nc3ccc(NC(=O)c4ccccc4)cc3)ncnc21 | 104 | – | > 100 | > 100

Further lines, with some results ahead:

IC50 ([2]; read-out: IC50 (converted)) [µM] | IC50 [2] | Structure (SMILES) | IC50 [1] [µg/mL] | IC50 [3] [µg/mL]
102 | – | O=C(O)Cn1ncc2c(Nc3ccc(NC(=O)CCl)cc3)ncnc21 | > 100 | > 100
– | Not Active | CCOC(=O)Cn1ncc2c(Nc3ccc(NS(=O)(=O)c4ccc(Br)cc4)cc3)ncnc21 | > 64 | > 64
144 | – | O=C(O)Cn1ncc2c(Nc3ccc(NS(=O)(=O)c4ccccc4)cc3)ncnc21 | > 100 | > 100
> 199 | – | O=C(O)Cn1ncc2c(Nc3ccc(NS(=O)(=O)c4ccc(Br)cc4)cc3)ncnc21 | > 64 | > 64
190 | – | O=C(O)Cn1ncc2c(Nc3ccc(NS(=O)(=O)c4ccc([N+](=O)[O-])cc4)cc3)ncnc21 | > 100 | > 100
103 | – | CC(=O)Nc1ccc(Nc2ncnc3c2cnn3CC(=O)O)cc1 | > 64 | > 64
